Active and inactive are the calls of the source. The calls are words filed in the database; no cut-off is given here. Some results are limits rather than exact numbers.

The source of these data is ChEMBL document CHEMBL4613314, “Exploring the Implication of DDX3X in DENV Infection: Discovery of the First-in-Class DDX3X Fluorescent Inhibitor” (ACS Med Chem Lett, 2020).

A short description of data set [1]: Cytotoxicity against human HuH7 cells assessed as reduction in cell viability by measuring ATP level measured after 72 hrs by CellTiter-Glo luminescent assay. Type of data set: cell-based, Huh-7. The gist of the method:
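Huh-7 cells; viable cell number determined from cellular ATP content by CellTiter-Glo 2.0 luminescence; CC50 derived.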
A general note: In ATP-based viability assays light output follows the ATP content of the culture.

The next data set can be described thus: in vitro. To be noted: human.
In data set [2] the test system is dengue virus type 2. Put plainly: Antiviral activity against Dengue virus serotype 2 New Guinea C infected at 50 TCID50 in human HuH7 cells assessed as inhibition of viral replication and 72 hrs later re-infected pre-seeded HuH7 cells with viral supernatant collected from previous infected and measured after 72 hrs by immunodetection assay. The format is functional, organism-based. To be noted: Huh-7, 72 h. Summed up:
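Huh-7 cells infected with 50 TCID50 DENV-2 in presence of serial compound dilutions; after 72 h supernatants used to infect preseeded Huh-7 cells for a second infection cycle; replication read after further 72 h by immunoenzymatic assay with monoclonal antibody to conserved viral E antigen region. IC50 from at least two experiments, mean ± SD.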

The target in data set [3] is T1, ATP-dependent RNA helicase DDX3X (Homo sapiens, UniProt O00571). Nature of the data set: Inhibition of recombinant full length human His-tagged DDX3X expressed in Escherichia coli using dsRNA as substrate measured after 40 mins in presence of ATP by FRET assay.
Target sequence in this assay (O00571 whole entry): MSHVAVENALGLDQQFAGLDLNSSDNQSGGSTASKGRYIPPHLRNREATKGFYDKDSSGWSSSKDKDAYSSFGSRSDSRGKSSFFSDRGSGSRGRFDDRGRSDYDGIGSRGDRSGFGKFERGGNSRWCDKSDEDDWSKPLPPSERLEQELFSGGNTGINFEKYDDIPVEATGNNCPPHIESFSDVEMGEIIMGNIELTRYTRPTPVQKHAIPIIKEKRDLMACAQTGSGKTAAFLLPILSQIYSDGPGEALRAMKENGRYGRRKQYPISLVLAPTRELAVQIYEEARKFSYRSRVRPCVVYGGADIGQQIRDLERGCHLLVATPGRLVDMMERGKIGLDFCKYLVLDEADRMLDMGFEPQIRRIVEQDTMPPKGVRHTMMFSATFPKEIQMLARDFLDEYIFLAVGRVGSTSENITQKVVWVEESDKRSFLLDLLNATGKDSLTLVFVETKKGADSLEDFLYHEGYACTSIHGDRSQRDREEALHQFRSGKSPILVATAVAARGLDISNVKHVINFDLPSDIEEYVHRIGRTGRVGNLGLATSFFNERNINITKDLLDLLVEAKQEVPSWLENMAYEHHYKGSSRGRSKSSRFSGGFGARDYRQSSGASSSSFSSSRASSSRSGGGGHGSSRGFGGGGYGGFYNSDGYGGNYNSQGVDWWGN
For data set [4], the system named is dengue virus type 2. Put plainly: Antiviral activity against Dengue virus serotype 2 New Guinea C infected at 100 TCID50 in human HuH7 cells assessed as reduction of NS5 positive cells at 20 uM measured at 48 to 72 hrs post-infection by Alexa fluor 488 dye based confocal microscopy. Type of data set: functional, organism-based. The conditions noted are these: Huh-7. The gist of the method: (§1)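 DENV-2-infected Huh-7 cells (100 TCID50) treated with fluorescent inhibitor at 20 μM; immunostained for DDX3X or NS5 and examined by confocal microscopy over time up to 72 h p.i.; viable cell number and NS5-positive cell number scored.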

In data set [5] the target is T1, ATP-dependent RNA helicase DDX3X. Put plainly: Induction of DDX3X recruitment in human HuH7 cells infected with 100 TCID50 of Dengue virus serotype 2 New Guinea C assessed as increase in DDX3X expression in perinuclear region at 20 uM measured at 48 to 72 hrs post-infection by Alexa fluor 488 dye based confocal microscopy. To be noted: Huh-7. The format is cell-based. The gist of the method: as §1
Target sequence in this assay (O00571 2-662 limits assumed): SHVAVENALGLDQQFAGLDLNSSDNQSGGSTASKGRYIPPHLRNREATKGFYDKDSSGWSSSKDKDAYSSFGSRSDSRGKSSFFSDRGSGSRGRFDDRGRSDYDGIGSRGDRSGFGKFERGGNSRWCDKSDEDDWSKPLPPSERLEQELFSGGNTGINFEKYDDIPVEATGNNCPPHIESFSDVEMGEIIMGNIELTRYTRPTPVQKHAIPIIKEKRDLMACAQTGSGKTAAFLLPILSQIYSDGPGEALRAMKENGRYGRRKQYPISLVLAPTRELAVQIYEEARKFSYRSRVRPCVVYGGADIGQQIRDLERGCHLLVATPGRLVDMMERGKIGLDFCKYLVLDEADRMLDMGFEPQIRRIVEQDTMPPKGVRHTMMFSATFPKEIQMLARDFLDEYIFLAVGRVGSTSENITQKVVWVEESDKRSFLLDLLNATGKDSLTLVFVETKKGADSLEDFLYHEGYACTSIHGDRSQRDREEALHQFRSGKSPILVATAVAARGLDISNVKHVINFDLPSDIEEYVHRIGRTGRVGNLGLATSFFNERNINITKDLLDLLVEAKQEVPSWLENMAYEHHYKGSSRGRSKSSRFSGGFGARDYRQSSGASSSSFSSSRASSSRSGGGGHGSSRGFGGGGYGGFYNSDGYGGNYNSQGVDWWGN

Data set [6] concerns dengue virus type 2. Nature of the data set: Antiviral activity against Dengue virus serotype 2 New Guinea C infected at 100 TCID50 in human HuH7 cells assessed as increase in viable cells at 20 uM measured at 48 to 72 hrs post-infection by Alexa fluor 488 dye based confocal microscopy. Type of data set: functional, organism-based. The conditions noted are these: Huh-7. Summed up:
as §1

Data set [7] concerns the target T1, ATP-dependent RNA helicase DDX3X. Put plainly: Induction of DDX3X recruitment in human HuH7 cells infected with 100 TCID50 of Dengue virus serotype 2 New Guinea C assessed as colocalization of DDX3X in perinuclear region at 20 uM measured at 6 to 24 hrs post-infection by Alexa fluor 488 dye based confocal microscopy. To be noted: Huh-7. Type of data set: cell-based. The gist of the method: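 Huh-7 cells infected with DENV-2 at 100 TCID50, treated with fluorescent inhibitor at 20 μM; fixed at 0, 6, 12 and 24 h p.i., permeabilized, immunostained for DDX3 or NS5 (Alexa Fluor 568 secondary) and examined by confocal microscopy for colocalization with the probe.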
Target sequence in this assay (O00571 2-662 limits assumed): as above

Data set [8] relates to dengue virus type 2. Nature of the data set: Antiviral activity against Dengue virus serotype 2 New Guinea C infected at 100 TCID50 in human HuH7 cells assessed as cytoplasmic localization of NS5 followed by movement to nucleus at 20 uM measured at 6 hrs post-infection by […]. Type of data set: functional, organism-based. The conditions noted are these: Huh-7.
Data set [9] deals with dengue virus type 2. Put plainly: Antiviral activity against Dengue virus serotype 2 New Guinea C infected at 100 TCID50 in human HuH7 cells assessed as reduction in number of NS5 positive cells at 0.1 to 20 uM measured up to 24 hrs by Alexa fluor 488 dye based confocal microscopy. To be noted: Huh-7. Type of data set: functional, organism-based.
Data set [10] has as its system dengue virus type 2. Nature of the data set: Antiviral activity against Dengue virus serotype 2 New Guinea C infected at 100 TCID50 in human HuH7 cells assessed as reduction in number of NS3 positive cells at 0.1 to 20 uM measured up to 24 hrs by Alexa fluor 488 dye based confocal microscopy. The format is functional, organism-based. To be noted: Huh-7.
For data set [11], the system named is dengue virus type 2. Nature of the data set: Antiviral activity against Dengue virus serotype 2 New Guinea C infected at 100 TCID50 in human HuH7 cells assessed as reduction in number of dsRNA positive cells at 0.1 to 20 uM measured up to 24 hrs by Alexa fluor 488 dye based confocal microscopy. Type of data set: functional, organism-based. To be noted: Huh-7.

The test system of data set [12] is dengue virus type 2. Nature of the data set: Antiviral activity against Dengue virus serotype 2 New Guinea C infected at 100 TCID50 in human HuH7 cells assessed as cytopathic effect by measuring increase in viable cells at 0.1 to 20 uM measured up to 24 hrs by Alexa fluor 488 based confocal microscopy. The format is functional, organism-based. The conditions noted are these: Huh-7. A general note: Protection from cytopathic effect is a common read-out in antiviral testing.

As to `CC(C)CCc1cn(-c2ccc(NC(=O)Nc3ccccc3F)cc2)nn1`, the CC50 – broadly, the concentration at which the toxic effect on the cells reaches its halfway point – at 72 h in data set [1] is 200 µM. Further, in “in vitro” (HuH7 cells), the selectivity ratio at 72 h was 222. Moreover, the IC50 – broadly, the concentration at which inhibition is half-maximal – in the data set with dengue virus type 2 [2] was 0.9 µM.
For the compound `CCCCc1cn(-c2cccc(S(=O)(=O)Nc3ccccc3OC)c2)nn1`, the CC50 at 72 h in data set [1] worked out at 79 µM. The IC50 stood at 0.18 µM in [3] and 6.3 µM with dengue virus type 2 [2].
For `CCCCc1cn(-c2cccc(S(=O)(=O)Nc3cccc4cnccc34)c2)nn1`, in data set [1], the CC50 at 72 h was determined as 30 µM. The results for the IC50 (in data set [3]; with dengue virus type 2 [2]) were 0.12 µM and 2.3 µM, respectively.
In the case of `CCCCc1cn(-c2ccc(NC(=O)Nc3cccc(F)c3)cc2)nn1`, the CC50 at 72 h in data set [1] stood at 200 µM. Further, the selectivity ratio at 72 h in “in vitro” (HuH7 cells) worked out at 19. Also, the half-inhibitory concentration (IC50) was determined as 0.6 µM in data set [3] and 10.5 µM in the data set with dengue virus type 2 [2].
Regarding `COc1cc(-n2cc(CCC(C)C)nn2)ccc1NC(=O)Nc1ccccc1C(F)(F)F`, the IC50 in data set [3] worked out at 1.05 µM.
`NC(=O)c1ncn([C@@H]2O[C@H](CO)[C@@H](O)[C@H]2O)n1` [RIBAVIRIN]: the CC50 at 72 h in data set [1] amounted to 100 µM. Also, the selectivity ratio at 72 h in “in vitro” worked out at 25. Also, the IC50 in the data set with dengue virus type 2 [2] turned out to be 4 µM.
For the compound `CCOCc1cn(-c2ccc(NC(=O)Nc3cccc(F)c3)cc2)nn1`, the CC50 at 72 h in data set [1] is 145 µM. The figures for the IC50 (in data set [3]; in the data set on dengue virus type 2 [2]) were 21.2 µM and greater than 145 µM, respectively.
`CCCCCCc1cn(-c2ccc(NC(=O)Nc3ccccc3C(F)(F)F)cc2)nn1`: the CC50 at 72 h in [1] stood at 170 µM. The selectivity ratio at 72 h in “in vitro” (HuH7 cells) turned out to be 62.9. Further, the results for the IC50 (in data set [3]; with dengue virus type 2 [2]) were 0.3 µM and 2.7 µM, respectively.
With `O=C1OC2(c3ccc(O)cc3Oc3cc(O)ccc32)c2cc(NC(=S)NCCOCc3cn(-c4cccc(S(=O)(=O)Nc5ccccc5C(F)(F)F)c4)nn3)ccc21`, the result (in the data set with dengue virus type 2 [4]; in [5]; in the data set on dengue virus type 2 [6]; in [7]; in the data set on dengue virus type 2 [8]) was Active. Further, the CC50 at 72 h in data set [1] is 140 µM. Moreover, in the data set with dengue virus type 2 [2], the IC50 was 28.2 µM.
Take `CC(=O)CCc1cn(-c2ccc(NC(=O)Nc3cccc(F)c3)cc2)nn1`: the cytotoxic concentration (CC50) at 72 h in [1] turned out to be 20 µM. Besides, the selectivity ratio at 72 h in “in vitro” (HuH7 cells) is 64.7. In addition, the IC50 in data set [3] came out at 2.4 µM; in the data set with dengue virus type 2 [2], 0.3 µM.
For the compound `CCOCc1cn(-c2cccc(S(=O)(=O)Nc3cccc(C(=O)O)c3)c2)nn1`, the CC50 at 72 h in data set [1] worked out at 7 µM. Besides, the IC50 with dengue virus type 2 [2] was greater than 7 µM.
Take `CCCC(C)C(F)c1cn(-c2ccc(NC(=O)Nc3ccccc3C(F)(F)F)cc2)nn1` (stereo not given): in [3], the IC50 is 1.05 µM.
On to `CCOCc1cn(-c2cccc(S(=O)(=O)Nc3cccc(C(=O)OCC)c3)c2)nn1`, for which the CC50 at 72 h in data set [1] was 100 µM. Also, the selectivity ratio at 72 h in “in vitro” (HuH7 cells) is 23.2. Also, the figures for the IC50 (in data set [3]; in the data set with dengue virus type 2 [2]) were 0.005 µM and 4.3 µM, respectively.
As for `CCOCc1cn(-c2cccc(S(=O)(=O)Nc3ccccc3N3CCOCC3)c2)nn1`, the CC50 at 72 h in [1] was 100 µM. In addition, in “in vitro” (HuH7 cells), the selectivity ratio at 72 h worked out at 18.9. In addition, the IC50 in [3] is 0.06 µM; in the data set on dengue virus type 2 [2] it was 5.3 µM.
On to `CC(C)OC(=O)[C@H](C)N[P@](=O)(OC[C@H]1O[C@@H](n2ccc(=O)[nH]c2=O)[C@](C)(F)[C@@H]1O)Oc1ccccc1` [SOFOSBUVIR], for which the CC50 at 72 h in data set [1] was determined as 200 µM. Further, the selectivity ratio at 72 h in “in vitro” (HuH7 cells) came to 52.6. Further, in the data set with dengue virus type 2 [2], the IC50 was determined as 3.8 µM.
With `O=C(Nc1ccc(-n2cc(CF)nn2)cc1)Nc1ccccc1C(F)(F)F`, in [3], the IC50 is 2.2 µM.
Take `CC(C)CCc1cn(-c2ccc(NC(=O)Nc3cccc(F)c3)cc2)nn1`: in data set [1], the half-maximal cytotoxic concentration (CC50) at 72 h is 200 µM. For the same compound, the selectivity ratio at 72 h in the data set “in vitro” (HuH7 cells) amounted to 80. Moreover, the IC50 with dengue virus type 2 [2] turned out to be 2.5 µM.
As to `CCOCc1cn(-c2cccc(S(=O)(=O)Nc3ccccc3NS(C)(=O)=O)c2)nn1`, the CC50 at 72 h in data set [1] was determined as 87 µM. The selectivity ratio at 72 h in the data set “in vitro” (HuH7 cells) was 10.5. Further, the IC50 in data set [3] was found to be 0.08 µM; in the data set on dengue virus type 2 [2], 8.3 µM.
`COc1cc(NC(=O)Nc2ccccc2C(F)(F)F)ccc1-n1cc(CCC(C)C)nn1`: in data set [3], the IC50 worked out at 0.3 µM.
As for `CCCCc1cn(-c2cccc(S(=O)(=O)Nc3ccccc3C(F)(F)F)c2)nn1`, the CC50 at 72 h in data set [1] turned out to be 18 µM. In “in vitro” (HuH7 cells), the selectivity ratio at 72 h amounted to 3. Also, in the data set with dengue virus type 2 [2], the IC50 was 6.1 µM.
On to `CCOCc1cn(-c2cccc(S(=O)(=O)Nc3ccccc3C(F)(F)F)c2)nn1`, for which, in data set [1], the CC50 at 72 h was 150 µM. In addition, the outcome in the data set with dengue virus type 2 [9], in the data set with dengue virus type 2 [10], in the data set with dengue virus type 2 [11] and with dengue virus type 2 [12] was Active. The IC50 in the data set on dengue virus type 2 [2] was determined as 2.6 µM.
With `CC(C)CCc1cn(-c2ccc(NC(=O)Nc3ccc(F)cc3)cc2)nn1`, the IC50 in data set [3] is 1.9 µM.
In the case of `Cc1ccccc1NC(=O)Nc1ccc(-n2cc(CCC(C)C)nn2)cc1`, the CC50 at 72 h in [1] was determined as 170 µM. Further, the selectivity ratio at 72 h in the data set “in vitro” (HuH7 cells) is 121. Besides, the IC50 in data set [3] was 0.17 µM; with dengue virus type 2 [2] it was 1.4 µM.
With `CCCCc1cn(-c2cccc(S(=O)(=O)Nc3ccccc3O)c2)nn1`, the CC50 at 72 h in data set [1] came out at 150 µM. Moreover, the figures for the IC50 (in data set [3]; with dengue virus type 2 [2]) were 0.4 µM and 1.6 µM, respectively.
Take `CCCCc1cn(-c2ccc(NC(=O)Nc3ccccc3C)cc2)nn1`: in the data set with dengue virus type 2 [2], the IC50 came out at 2.55 µM.
With `CCCCc1cn(-c2ccc(NC(=O)Nc3ccccc3NS(C)(=O)=O)cc2)nn1`, the CC50 at 72 h in [1] is 35 µM. The selectivity ratio at 72 h in “in vitro” (HuH7 cells) turned out to be 14. Besides, the figures for the IC50 (in data set [3]; with dengue virus type 2 [2]) were 0.06 µM and 2.5 µM, respectively.
